The results in this text go back to ChEMBL document CHEMBL3407471, “Development of potent inhibitors of pyocyanin production in Pseudomonas aeruginosa” (J Med Chem, 2015).

Calls of active or inactive are those of the source. Unless noted, the rule behind the calls is not given here.

Data set [1] has as its system Pseudomonas aeruginosa. As to the kind of experiment: Inhibition of quorum sensing activity in wild-type Pseudomonas aeruginosa PA14 assessed as inhibition of pyocyanin production at 100 uM by spectrophotometry relative to control. Format: functional. In outline: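 Wild-type P. aeruginosa PA14 cultures exposed to compound at 100 μM. Pyocyanin read as absorbance at 695 nm. Efficacy scaled so that wild-type pyocyanin level = 0% and absorbance equal to background medium = 100%.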

The subject of data set [2] is Pseudomonas aeruginosa. Briefly: Antimicrobial activity against wild-type Pseudomonas aeruginosa PA14. Type of data set: functional.
The subject of data set [3] is Pseudomonas aeruginosa. As to the kind of experiment: Inhibition of quorum sensing activity in wild-type Pseudomonas aeruginosa PA14 assessed as inhibition of pyocyanin production by spectrophotometry relative to control. Type of data set: functional. The method, boiled down: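 Pyocyanin produced by wild-type PA14, read by absorbance at 695 nm, across a range of compound levels. IC50 derived from the dose–response.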

The test system of data set [4] is Escherichia coli. As to the kind of experiment: Agonist activity at LasR in Escherichia coli at 100 uM.
In data set [5] the test system is Escherichia coli. As to the kind of experiment: Agonist activity at RhlR in Escherichia coli at 100 uM.
Data set [6] relates to Escherichia coli. As to the kind of experiment: Antagonist activity at LasR in Escherichia coli assessed as reduction of AHL-induced GFP production at 100 uM.
Data set [7] concerns Escherichia coli. As to the kind of experiment: Antagonist activity at RhlR in Escherichia coli assessed as reduction of AHL-induced GFP production at 100 uM.
Data set [8] deals with Escherichia coli. As to the kind of experiment: Competitive binding to LasR in Escherichia coli at 100 to 500 uM. The method, boiled down: (§1)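 Competition format: compound at 100 μM and 500 μM combined with increasing amounts of the receptor's native AHL (LasR or RhlR). Receptor response compared with a DMSO control.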
The test system of data set [9] is Escherichia coli. Briefly: Competitive binding to RhlR in Escherichia coli at 100 to 500 uM. In outline:
as §1

In data set [10] the test system is Pseudomonas aeruginosa. Briefly: Antibiofilm activity against wild-type static Pseudomonas aeruginosa PA14 at 100 uM by spectrophotometry. Format: functional.
In data set [11] the test system is Pseudomonas aeruginosa. Briefly: Inhibition of pyocyanin production in wild-type Pseudomonas aeruginosa PA14 assessed as down regulation of PA14_35160 relative to control. Type of data set: functional. In outline:
(§2)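 Wild-type PA14 cultures treated with compound, and a DMSO-treated culture served as control. RNA extracted and analysed by microarray. Genes counted as changed when expression differed by more than 2-fold.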

For data set [12], the system named is Pseudomonas aeruginosa. As to the kind of experiment: Inhibition of pyocyanin production in wild-type Pseudomonas aeruginosa PA14 assessed as down regulation of PA14_16310 relative to control. Type of data set: functional. In outline: as §2
The test system of data set [13] is Pseudomonas aeruginosa. As to the kind of experiment: Inhibition of pyocyanin production in wild-type Pseudomonas aeruginosa PA14 assessed as down regulation of mexH relative to control. Format: functional. The method, boiled down:
as §2

For data set [14], the system named is Pseudomonas aeruginosa. As to the kind of experiment: Inhibition of pyocyanin production in wild-type Pseudomonas aeruginosa PA14 assessed as down regulation of mexI relative to control. Type of data set: functional. The method, boiled down: as §2
For data set [15], the system named is Pseudomonas aeruginosa. Briefly: Inhibition of pyocyanin production in wild-type Pseudomonas aeruginosa PA14 assessed as down regulation of mexG relative to control. Type of data set: functional. In outline: as §2
For data set [16], the system named is Pseudomonas aeruginosa. Briefly: Inhibition of pyocyanin production in wild-type Pseudomonas aeruginosa PA14 assessed as down regulation of opmD relative to control. Type of data set: functional. In outline:
as §2

Data set [17] relates to Pseudomonas aeruginosa. Briefly: Inhibition of pyocyanin production in wild-type Pseudomonas aeruginosa PA14 assessed as down regulation of PA14_21530 relative to control. Format: functional. In outline:
as §2

In data set [18] the test system is Pseudomonas aeruginosa. As to the kind of experiment: Inhibition of pyocyanin production in wild-type Pseudomonas aeruginosa PA14 assessed as down regulation of PA14_22320 relative to control. Type of data set: functional. In outline:
as §2

In data set [19] the test system is Pseudomonas aeruginosa. As to the kind of experiment: Inhibition of pyocyanin production in wild-type Pseudomonas aeruginosa PA14 assessed as down regulation of ahpF relative to control. Type of data set: functional. In outline: as §2
Data set [20] concerns Pseudomonas aeruginosa. As to the kind of experiment: Inhibition of pyocyanin production in wild-type Pseudomonas aeruginosa PA14 assessed as down regulation of trxB2 relative to control. Format: functional. In outline: as §2
Data set [21] deals with Pseudomonas aeruginosa. Briefly: Inhibition of pyocyanin production in wild-type Pseudomonas aeruginosa PA14 assessed as down regulation of katA relative to control. Type of data set: functional. The method, boiled down: as §2
Data set [22] deals with Pseudomonas aeruginosa. As to the kind of experiment: Inhibition of pyocyanin production in wild-type Pseudomonas aeruginosa PA14 assessed as down regulation of PA14_03090 relative to control. Type of data set: functional. The method, boiled down: as §2
The test system of data set [23] is Pseudomonas aeruginosa. Briefly: Inhibition of pyocyanin production in wild-type Pseudomonas aeruginosa PA14 assessed as down regulation of PA14_58040 relative to control. Type of data set: functional. In outline: as §2
Data set [24] has as its system Pseudomonas aeruginosa. Briefly: Inhibition of pyocyanin production in wild-type Pseudomonas aeruginosa PA14 assessed as down regulation of PA14_51830 relative to control. Format: functional. In outline: as §2
The test system of data set [25] is Pseudomonas aeruginosa. As to the kind of experiment: Inhibition of pyocyanin production in wild-type Pseudomonas aeruginosa PA14 assessed as down regulation of katB relative to control. Format: functional. In outline: as §2
Data set [26] concerns Pseudomonas aeruginosa. As to the kind of experiment: Inhibition of pyocyanin production in wild-type Pseudomonas aeruginosa PA14 assessed as down regulation of fumC relative to control. Type of data set: functional. In outline: as §2
Data set [27] can be described thus: Effect on pyocyanin oxidation state in cell free culture fluid up to 17 hrs by spectrophotometry. Format: ADME. In outline: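 Cell-free culture fluids already containing pyocyanin incubated with compound, to test for a change in pyocyanin oxidation state independent of its production.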

For `CCCCCCCCCCCC(=O)Nc1ccnc(F)c1`, the Efficacy in the data set on Pseudomonas aeruginosa [1] amounted to 70%. Besides, the result in the data set on Pseudomonas aeruginosa [2], in the data set with Escherichia coli [4], with Escherichia coli [5], in the data set on Escherichia coli [6] and in the data set on Escherichia coli [7] was inactive. The IC50 in the data set with Pseudomonas aeruginosa [3] was 4.4 µM.
Consider `O=C(CCCCCOc1cccc(F)c1)Nc1ccnc(C(F)(F)F)c1`, for which, in the data set with Pseudomonas aeruginosa [1], the Efficacy stood at 103%. Besides, the outcome in the data set with Pseudomonas aeruginosa [2], in the data set with Escherichia coli [4], in the data set with Escherichia coli [5], in the data set with Escherichia coli [6] and in the data set on Escherichia coli [7] was inactive. In addition, in the data set with Pseudomonas aeruginosa [3], the IC50 stood at 6.3 µM.
With `O=C(CCCCCOc1cccc(Br)c1)Nc1ccnc(C(F)(F)F)c1`, the Efficacy with Pseudomonas aeruginosa [1] was found to be 99%. The result in the data set with Pseudomonas aeruginosa [2], in the data set with Escherichia coli [4], in the data set on Escherichia coli [5], with Escherichia coli [6], in the data set on Escherichia coli [7] and with Escherichia coli [8] was inactive. Further, the outcome in the data set on Escherichia coli [9] and in the data set with Pseudomonas aeruginosa [10] was inactive. The IC50 with Pseudomonas aeruginosa [3] was 2.7 µM. Also, the “fold change (FC)” value in the data set on Pseudomonas aeruginosa [11] worked out at 4.93; in the data set on Pseudomonas aeruginosa [12], 3.27; in the data set on Pseudomonas aeruginosa [13], 2.93; in the data set with Pseudomonas aeruginosa [14] it was 2.84; in the data set on Pseudomonas aeruginosa [15] it was 2.68; in the data set with Pseudomonas aeruginosa [16], 2.5. Also, the “fold change (FC)” value in the data set on Pseudomonas aeruginosa [17] was 44.39; in the data set on Pseudomonas aeruginosa [18], 35.99; in the data set on Pseudomonas aeruginosa [19], 33.03; in the data set on Pseudomonas aeruginosa [20] it was 27.79; in the data set with Pseudomonas aeruginosa [21], 20.8; in the data set on Pseudomonas aeruginosa [22] it was 14.35. Besides, the “fold change (FC)” value in the data set with Pseudomonas aeruginosa [23] is 5.67; in the data set with Pseudomonas aeruginosa [24] it was 5.6; with Pseudomonas aeruginosa [25], 4.15; with Pseudomonas aeruginosa [26] it was 2.71.
Turning to `CCCCCCCCCC(=O)CC(=O)Nc1ccncc1`, the Efficacy in the data set with Pseudomonas aeruginosa [1] is recorded as 63%. The outcome in the data set on Pseudomonas aeruginosa [2], in the data set on Escherichia coli [4], in the data set on Escherichia coli [5], in the data set on Escherichia coli [6] and in the data set with Escherichia coli [7] was inactive. Further, the IC50 in the data set on Pseudomonas aeruginosa [3] stood at 0.16 µM. Besides, in data set [27], the Stability entry is on record as “Stable”.
Consider `CCCCCCCCCCCCCCCCOC(=O)C1COc2ccccc21` (centres undefined), for which, in the data set on Pseudomonas aeruginosa [1], the Efficacy was 1.5%. The result with Pseudomonas aeruginosa [2] was inactive.
With `CCCCCCCCCC(=O)CC(=O)Nc1ccnc(F)c1`, in the data set with Pseudomonas aeruginosa [1], the Efficacy was -8.5%. In addition, the outcome with Pseudomonas aeruginosa [2] was inactive.
On the same counts, the results for `COc1cc(NC(=O)CC(=O)CCCOc2cccc(Br)c2)ccn1` are 40% and “inactive”.
